How the values were obtained:
[1] = target: T1, Mitogen-activated protein kinase 13 (Homo sapiens) (UniProt O15264); experiment: Inhibition of human recombinant p38delta at 500 nM in presence of ATP by radiometric assay relative to control
T1 sequence (whole entry): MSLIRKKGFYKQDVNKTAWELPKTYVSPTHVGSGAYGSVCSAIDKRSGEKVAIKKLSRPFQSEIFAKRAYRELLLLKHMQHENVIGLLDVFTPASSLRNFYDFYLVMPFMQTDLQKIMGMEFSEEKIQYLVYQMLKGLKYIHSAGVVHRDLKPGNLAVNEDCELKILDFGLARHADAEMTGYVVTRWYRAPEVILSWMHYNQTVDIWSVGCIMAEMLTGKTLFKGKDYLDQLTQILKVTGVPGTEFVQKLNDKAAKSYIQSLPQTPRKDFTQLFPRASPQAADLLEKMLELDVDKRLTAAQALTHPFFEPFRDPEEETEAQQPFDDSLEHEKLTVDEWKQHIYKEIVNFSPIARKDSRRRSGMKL

[2] = target: Serine/threonine-protein kinase 32C (Homo sapiens) (UniProt Q86UX6); experiment: Inhibition of human recombinant YANK3 at 500 nM in presence of ATP by radiometric assay relative to control
[3] = target: Macrophage colony-stimulating factor 1 receptor (Homo sapiens) (UniProt P07333); experiment: Inhibition of human recombinant FMS at 500 nM related to control ULK1
[4] = target: Serine/threonine-protein kinase 10 (Homo sapiens) (UniProt O94804); experiment: Inhibition of human recombinant LOK at 500 nM related to control ULK1
[5] = target: Calcium/calmodulin-dependent protein kinase type 1G (Homo sapiens) (UniProt Q96NX5); experiment: Inhibition of human recombinant CaMK1g at 15 nM in presence of ATP by radiometric assay relative to control
[6] = target: Cyclin-dependent kinase 7 (Homo sapiens) (UniProt P50613); experiment: Inhibition of human recombinant CDK7 at 15 nM in presence of ATP by radiometric assay relative to control
[7] = target: Protein kinase C theta type (Homo sapiens) (UniProt Q04759); experiment: Inhibition of human recombinant PKCt at 15 nM in presence of ATP by radiometric assay relative to control
[8] = target: T2, Dual specificity protein kinase TTK (Homo sapiens) (UniProt P33981); experiment: Inhibition of human recombinant TTK at 15 nM in presence of ATP by radiometric assay relative to control
T2 sequence (whole entry): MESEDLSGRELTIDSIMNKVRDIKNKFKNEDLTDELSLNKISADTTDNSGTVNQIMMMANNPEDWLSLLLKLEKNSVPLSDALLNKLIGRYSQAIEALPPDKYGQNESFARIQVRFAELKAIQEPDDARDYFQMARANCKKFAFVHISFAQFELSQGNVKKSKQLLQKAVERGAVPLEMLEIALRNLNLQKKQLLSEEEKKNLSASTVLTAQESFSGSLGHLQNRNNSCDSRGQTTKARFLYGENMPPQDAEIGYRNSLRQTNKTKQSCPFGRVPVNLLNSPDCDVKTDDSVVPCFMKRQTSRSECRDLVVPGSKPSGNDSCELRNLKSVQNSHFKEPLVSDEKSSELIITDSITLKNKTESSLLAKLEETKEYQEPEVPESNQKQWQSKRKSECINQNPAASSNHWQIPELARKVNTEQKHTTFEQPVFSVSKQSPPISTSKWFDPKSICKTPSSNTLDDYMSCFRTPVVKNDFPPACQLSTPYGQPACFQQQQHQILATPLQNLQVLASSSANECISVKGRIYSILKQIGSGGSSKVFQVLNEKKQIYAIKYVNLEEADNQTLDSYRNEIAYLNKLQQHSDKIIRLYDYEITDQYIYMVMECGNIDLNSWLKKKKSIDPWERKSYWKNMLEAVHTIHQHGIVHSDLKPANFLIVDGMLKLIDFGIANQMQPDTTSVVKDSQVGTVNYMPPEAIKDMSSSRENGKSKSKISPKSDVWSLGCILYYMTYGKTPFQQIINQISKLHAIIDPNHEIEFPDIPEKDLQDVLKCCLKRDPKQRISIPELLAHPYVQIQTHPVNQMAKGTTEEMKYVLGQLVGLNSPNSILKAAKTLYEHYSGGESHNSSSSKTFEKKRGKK

[9] = target: Tyrosine-protein kinase JAK2 (Homo sapiens) (UniProt O60674); experiment: Inhibition of human recombinant JAK2 at 15 nM related to control ULK1
[10] = target: Serine/threonine-protein kinase 38-like (Homo sapiens) (UniProt Q9Y2H1); experiment: Inhibition of human recombinant NDR2 at 15 nM related to control ULK1
[11] = target: Hepatocyte growth factor receptor MET (Homo sapiens) (UniProt P08581); experiment: Inhibition of human recombinant MET at 15 nM in presence of ATP by radiometric assay relative to control
[12] = target: Calcium/calmodulin-dependent protein kinase type 1G (Homo sapiens) (UniProt Q96NX5); experiment: Inhibition of human recombinant CaMK1g at 40 nM in presence of ATP by radiometric assay relative to control
[13] = target: Cyclin-dependent kinase 18 (Homo sapiens) (UniProt Q07002); experiment: Inhibition of human recombinant PCTAIRE3 at 40 nM in presence of ATP by radiometric assay relative to control
[14] = target: Serine-protein kinase ATM (Homo sapiens) (UniProt Q13315); experiment: Inhibition of human recombinant ATM at 40 nM related to control ULK1
How it was run: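 Radiometric activity assays in a panel of 327 human recombinant kinases, each run in duplicate at one inhibitor concentration. Activity remaining is expressed as percent of vehicle control, and percent inhibition is calculated as 100% minus percent activity remaining.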

[15] = target: Cyclin-dependent kinase 7 (Homo sapiens) (UniProt P50613); experiment: Inhibition of human recombinant CDK7 at 40 nM related to control ULK1

Chain of Cyclin-dependent kinase 7 (Homo sapiens) (P50613 whole entry): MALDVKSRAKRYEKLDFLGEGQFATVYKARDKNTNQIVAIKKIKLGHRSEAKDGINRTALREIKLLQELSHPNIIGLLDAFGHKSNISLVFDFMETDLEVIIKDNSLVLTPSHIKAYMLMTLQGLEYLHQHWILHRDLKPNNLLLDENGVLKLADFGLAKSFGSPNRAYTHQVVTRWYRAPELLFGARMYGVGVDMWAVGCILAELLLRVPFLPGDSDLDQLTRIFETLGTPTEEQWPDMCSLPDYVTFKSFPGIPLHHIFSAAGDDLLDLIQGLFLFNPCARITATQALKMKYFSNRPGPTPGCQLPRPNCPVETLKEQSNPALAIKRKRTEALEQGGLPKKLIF
Chain of Calcium/calmodulin-dependent protein kinase type 1G (Homo sapiens) (Q96NX5 whole entry): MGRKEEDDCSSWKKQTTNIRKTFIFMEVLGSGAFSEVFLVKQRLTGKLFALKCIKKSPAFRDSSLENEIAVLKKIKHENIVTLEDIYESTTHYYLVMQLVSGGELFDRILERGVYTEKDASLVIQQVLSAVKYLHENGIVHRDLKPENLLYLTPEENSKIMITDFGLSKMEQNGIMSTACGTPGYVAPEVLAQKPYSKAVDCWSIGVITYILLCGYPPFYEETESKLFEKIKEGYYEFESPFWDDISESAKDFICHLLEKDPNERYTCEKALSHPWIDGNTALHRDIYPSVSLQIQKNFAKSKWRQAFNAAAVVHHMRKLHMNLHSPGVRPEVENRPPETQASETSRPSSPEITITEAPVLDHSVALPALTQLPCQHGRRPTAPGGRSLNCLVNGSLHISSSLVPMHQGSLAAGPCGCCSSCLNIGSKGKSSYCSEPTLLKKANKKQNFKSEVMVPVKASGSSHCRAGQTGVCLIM
Chain of Serine/threonine-protein kinase 38-like (Homo sapiens) (Q9Y2H1 2-464 limits assumed): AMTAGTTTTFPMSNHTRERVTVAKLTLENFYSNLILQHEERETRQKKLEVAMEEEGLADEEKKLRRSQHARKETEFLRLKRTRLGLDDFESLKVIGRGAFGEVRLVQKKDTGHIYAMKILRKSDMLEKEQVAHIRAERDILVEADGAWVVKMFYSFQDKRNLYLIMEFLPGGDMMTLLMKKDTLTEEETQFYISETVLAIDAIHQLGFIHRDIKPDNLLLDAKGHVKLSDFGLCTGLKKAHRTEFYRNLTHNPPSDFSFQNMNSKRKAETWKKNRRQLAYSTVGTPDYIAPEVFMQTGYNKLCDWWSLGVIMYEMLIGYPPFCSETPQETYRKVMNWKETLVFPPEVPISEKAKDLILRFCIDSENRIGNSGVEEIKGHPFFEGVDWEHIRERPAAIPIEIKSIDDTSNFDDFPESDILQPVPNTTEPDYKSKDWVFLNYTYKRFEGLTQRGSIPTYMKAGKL
Chain of Protein kinase C theta type (Homo sapiens) (Q04759 whole entry, looked up): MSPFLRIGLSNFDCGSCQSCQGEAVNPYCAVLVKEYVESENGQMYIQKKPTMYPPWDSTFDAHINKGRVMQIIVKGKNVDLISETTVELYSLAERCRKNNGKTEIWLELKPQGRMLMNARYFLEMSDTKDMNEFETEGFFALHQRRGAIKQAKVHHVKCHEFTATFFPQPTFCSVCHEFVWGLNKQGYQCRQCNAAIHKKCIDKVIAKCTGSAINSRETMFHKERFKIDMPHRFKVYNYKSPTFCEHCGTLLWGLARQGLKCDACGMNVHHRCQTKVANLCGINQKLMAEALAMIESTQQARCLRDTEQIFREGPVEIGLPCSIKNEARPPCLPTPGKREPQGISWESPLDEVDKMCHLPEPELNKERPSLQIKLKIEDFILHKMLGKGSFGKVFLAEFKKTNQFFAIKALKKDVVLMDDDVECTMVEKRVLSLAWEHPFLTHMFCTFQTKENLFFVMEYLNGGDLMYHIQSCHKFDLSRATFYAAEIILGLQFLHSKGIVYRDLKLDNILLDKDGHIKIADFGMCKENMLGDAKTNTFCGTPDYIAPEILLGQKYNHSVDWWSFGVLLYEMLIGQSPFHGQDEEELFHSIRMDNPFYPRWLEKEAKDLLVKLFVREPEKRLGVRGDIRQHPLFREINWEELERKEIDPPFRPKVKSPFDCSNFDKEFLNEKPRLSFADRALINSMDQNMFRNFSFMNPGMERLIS
Chain of Serine/threonine-protein kinase 32C (Homo sapiens) (Q86UX6 whole entry): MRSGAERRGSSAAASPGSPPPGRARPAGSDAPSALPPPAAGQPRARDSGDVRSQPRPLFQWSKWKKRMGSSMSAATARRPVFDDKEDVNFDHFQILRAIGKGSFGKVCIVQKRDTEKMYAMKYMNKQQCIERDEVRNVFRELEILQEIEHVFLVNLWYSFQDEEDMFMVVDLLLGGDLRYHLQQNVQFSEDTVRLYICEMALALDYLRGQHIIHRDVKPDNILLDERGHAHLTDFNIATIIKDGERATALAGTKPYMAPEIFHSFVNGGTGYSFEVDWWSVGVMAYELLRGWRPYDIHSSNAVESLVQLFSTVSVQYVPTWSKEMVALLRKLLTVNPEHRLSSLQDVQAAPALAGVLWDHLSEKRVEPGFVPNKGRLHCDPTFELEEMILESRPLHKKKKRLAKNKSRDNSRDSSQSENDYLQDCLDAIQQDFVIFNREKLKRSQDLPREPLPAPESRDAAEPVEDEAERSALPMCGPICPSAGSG
Chain of Hepatocyte growth factor receptor MET (Homo sapiens) (P08581 whole entry, looked up): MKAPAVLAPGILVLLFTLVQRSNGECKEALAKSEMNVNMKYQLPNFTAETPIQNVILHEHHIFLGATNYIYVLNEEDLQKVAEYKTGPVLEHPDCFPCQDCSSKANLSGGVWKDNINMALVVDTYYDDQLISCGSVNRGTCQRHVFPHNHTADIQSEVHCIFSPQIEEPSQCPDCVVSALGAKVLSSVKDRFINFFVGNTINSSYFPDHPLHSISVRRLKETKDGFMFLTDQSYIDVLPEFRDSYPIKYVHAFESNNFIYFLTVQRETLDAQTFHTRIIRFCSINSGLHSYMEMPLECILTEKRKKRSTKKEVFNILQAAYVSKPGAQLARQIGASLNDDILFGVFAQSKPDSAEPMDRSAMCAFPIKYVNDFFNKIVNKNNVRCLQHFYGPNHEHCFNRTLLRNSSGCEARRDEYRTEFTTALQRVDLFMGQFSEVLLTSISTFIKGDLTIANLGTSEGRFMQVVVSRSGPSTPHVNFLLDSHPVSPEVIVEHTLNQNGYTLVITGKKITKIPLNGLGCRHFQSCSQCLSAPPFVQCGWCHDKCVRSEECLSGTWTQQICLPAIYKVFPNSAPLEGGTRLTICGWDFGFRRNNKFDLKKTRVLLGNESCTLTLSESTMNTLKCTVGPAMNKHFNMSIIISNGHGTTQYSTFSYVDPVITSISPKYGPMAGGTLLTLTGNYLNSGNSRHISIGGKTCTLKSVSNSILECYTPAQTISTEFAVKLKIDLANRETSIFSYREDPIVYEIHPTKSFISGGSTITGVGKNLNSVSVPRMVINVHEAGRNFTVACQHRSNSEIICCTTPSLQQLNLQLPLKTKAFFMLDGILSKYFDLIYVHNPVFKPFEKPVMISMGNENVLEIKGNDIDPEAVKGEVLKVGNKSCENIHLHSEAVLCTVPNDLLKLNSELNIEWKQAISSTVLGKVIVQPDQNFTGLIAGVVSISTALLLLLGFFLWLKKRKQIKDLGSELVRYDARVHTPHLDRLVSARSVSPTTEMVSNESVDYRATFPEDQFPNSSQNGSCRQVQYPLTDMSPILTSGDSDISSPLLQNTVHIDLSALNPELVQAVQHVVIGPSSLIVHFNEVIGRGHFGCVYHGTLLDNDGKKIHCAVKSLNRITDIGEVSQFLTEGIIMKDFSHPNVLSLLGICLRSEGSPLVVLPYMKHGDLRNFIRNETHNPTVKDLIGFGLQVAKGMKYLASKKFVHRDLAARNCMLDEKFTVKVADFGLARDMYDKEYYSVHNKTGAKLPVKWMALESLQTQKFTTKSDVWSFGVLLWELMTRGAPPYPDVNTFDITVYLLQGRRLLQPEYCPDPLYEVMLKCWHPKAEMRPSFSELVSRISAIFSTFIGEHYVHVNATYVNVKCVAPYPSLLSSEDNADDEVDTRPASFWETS
Chain of Cyclin-dependent kinase 18 (Homo sapiens) (Q07002 whole entry): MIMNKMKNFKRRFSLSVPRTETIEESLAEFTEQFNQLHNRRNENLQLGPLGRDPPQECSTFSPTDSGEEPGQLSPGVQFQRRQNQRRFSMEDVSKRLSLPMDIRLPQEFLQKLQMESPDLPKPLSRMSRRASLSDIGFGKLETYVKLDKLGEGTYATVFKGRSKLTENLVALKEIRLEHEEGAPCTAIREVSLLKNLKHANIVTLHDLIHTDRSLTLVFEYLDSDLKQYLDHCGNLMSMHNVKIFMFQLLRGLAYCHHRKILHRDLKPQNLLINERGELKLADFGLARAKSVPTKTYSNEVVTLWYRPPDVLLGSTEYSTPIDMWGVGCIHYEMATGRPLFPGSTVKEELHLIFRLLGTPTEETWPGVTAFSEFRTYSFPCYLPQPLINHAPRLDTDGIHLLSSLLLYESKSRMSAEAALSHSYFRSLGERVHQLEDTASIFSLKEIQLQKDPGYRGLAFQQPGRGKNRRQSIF

Compound `CNC(=O)c1ccccc1Oc1nc(Nc2cc(OC)c(OC)c(OC)c2)ncc1Br` has an inhibition [1] of 19%, an inhibition [2] of 0% and a fold change (FC) [3] of 0.26. It also gave a fold change (FC) [4] of 0.

Compound `CC(C)[C@H](NC(=O)c1cc(-c2cnn3cc(-c4ccc(OCCN5CCCCC5)cc4)cnc23)cs1)C(F)(F)F` has an inhibition [5] of 0%, an inhibition [6] of 16% and an inhibition [7] of 0%. For the same compound, the inhibition [8] was 22%, the fold change (FC) [9] was 0.07 and the fold change (FC) [10] was 0.02. For the same compound, the inhibition [11] was 0%.

`O=C(N[C@@H](C1CC1)C(F)(F)F)c1cc(-c2cnn3cc(-c4ccc(F)cc4)cnc23)cs1` was tested, and the inhibition [12] was 0%, the inhibition [13] was 31% and the fold change (FC) [14] was 0.07. The fold change (FC) [15] was 0.32.

From ChEMBL document CHEMBL5653631, “A Potent and Selective ULK1 Inhibitor Suppresses Autophagy and Sensitizes Cancer Cells to Nutrient Stress” (iScience, 2018)
